Assay results from ChEMBL document CHEMBL3272058, “Synthesis, structure, and reactivity of adenosine cyclic 3',5'-phosphate benzyl triesters” (J Med Chem, 1977).

Key:
C6 [1] = assay: Morphological alteration in rat C6 cells at 10^-3 M after 90 mins by microscopy; type: ADME, cell-based; details: c6, 1.5 h, 1000 µM
How it was run: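 Near-confluent C6 rat glioma cultures (about 5-9 x 10^5 cells per plate), grown in DME with 10% newborn calf serum, were given 10^-3 M of each triester with theophylline. After 90 min on a shaking table, morphological change was scored microscopically as the percentage of altered cells. + means 90-95% and - means 0% differentiation.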

Bos taurus [2] = organism: Bos taurus; assay: Activation of bovine brain cAMP-dependent protein kinase assessed as transfer of p32 to histone using [gamma-32P]ATP at 10^-7 M relative to cAMP triester
How it was run: (§1)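 Bovine brain cAMP-dependent protein kinase was purified by DEAE-cellulose chromatography (about 1000 units/mg). The 0.2 mL mix held 50 mM Mops pH 6.5, 5 mM MgCl2, 7 mM mercaptoethanol, [γ-32P]ATP (1.3 Ci/mmol), 60 µg calf thymus histones, 15-25 µg kinase and triester or cAMP. It ran 5 min at 30 °C, reading 32P in acid-precipitable histones. Value is test-compound activity divided by cAMP activity.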

Bos taurus [3] = organism: Bos taurus; assay: Activation of bovine brain cAMP-dependent protein kinase assessed as transfer of p32 to histone using [gamma-32P]ATP at 10^-6 M relative to cAMP triester; how it was run: as §1
[4] = Half life in Mops buffer at pH 6.5 at 30 degC by liquid chromatography; type: physicochemical
How it was run: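 Triester was held in Mops buffer, pH 6.5, at 30 °C. Products were separated by LC with UV monitoring at 258 nm, using integration or an internal standard. Half-life came from a pseudo-first-order kinetic fit.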

[5] = Half life in H2O at 5 uM at 50 degC by liquid chromatography; type: physicochemical; details: water
Bos taurus [6] = organism: Bos taurus; assay: Activation of bovine brain cAMP-dependent protein kinase assessed as transfer of p32 to histone using [gamma-32P]ATP at 10^-4 M relative to cAMP triester; how it was run: as §1
[7] = Retardation factor, Rf of the compound in ClCH2CH2Cl-EtOH solvent
Bos taurus [8] = organism: Bos taurus; assay: Activation of bovine brain cAMP-dependent protein kinase assessed as transfer of p32 to histone using [gamma-32P]ATP at 10^-5 M relative to cAMP triester; how it was run: as §1
[9] = Retardation factor, Rf of the compound in […] solvent; type: physicochemical
[10] = Photolysis mediated drug hydrolysis assessed as half life under 366 nm irradiation by liquid chromatography; type: physicochemical
How it was run: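 The o-nitrobenzyl ester, 4 mM in Me2SO-phosphate buffer pH 7.1 (1:10 v/v), was irradiated at 366 nm with a 320 nm cut-off, at 37 °C and 6 cm from the source. Half-life was estimated from the rate of cAMP formation followed by LC.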

C6 [11] = assay: Drug uptake in rat C6 cells assessed as morphologically differentiation at 10^-4 M after 90 mins by microscopy; type: ADME, cell-based; details: c6, 1.5 h, 100 µM
How it was run: (§2)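 Growing C6 rat glioma cells were kept in DME with 10% newborn calf serum at 37 °C under 10% CO2. Near-confluent plates (about 5-9 x 10^5 cells) were exposed to triester with theophylline on a constantly moving shaking table. The percentage of morphologically altered cells was estimated by microscopy at intervals, with an error of 5-10%.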

C6 [12] = assay: Drug uptake in rat C6 cells assessed as morphologically differentiation at 10^-4 M after 50 mins by microscopy; type: ADME, cell-based; details: c6, 50 min, 100 µM; how it was run: as §2
C6 [13] = assay: Drug uptake in rat C6 cells assessed as morphologically differentiation at 10^-4 M after 20 mins by microscopy; type: ADME, cell-based; details: c6, 20 min, 100 µM; how it was run: as §2
C6 [14] = assay: Drug uptake in rat C6 cells assessed as cAMP level per of protein at 10^-4 M after 90 mins; type: ADME, cell-based; details: c6, 1.5 h, 100 µM
How it was run: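 C6 glioma cells were grown in DME with 10% newborn calf serum at 37 °C under 10% CO2 and treated with triester plus theophylline. After 90 min, internal cAMP was measured by Gilman's method and related to protein, using a bovine serum albumin standard.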

C6 [15] = assay: Drug uptake in rat C6 cells assessed as morphologically differentiation at 10^-3 M after 50 mins by microscopy; type: ADME, cell-based; details: c6, 50 min, 1000 µM
C6 [16] = assay: Drug uptake in rat C6 cells assessed as morphologically differentiation at 10^-3 M after 90 mins by microscopy; type: ADME, cell-based; details: c6, 1.5 h, 1000 µM
C6 [17] = assay: Drug uptake in rat C6 cells assessed as cAMP level per of protein at 10^-3 M after 90 mins; type: ADME, cell-based; details: c6, 1.5 h, 1000 µM
C6 [18] = assay: Drug uptake in rat C6 cells assessed as morphologically differentiation at 10^-3 M after 20 mins by microscopy; type: ADME, cell-based; details: c6, 20 min, 1000 µM

Compound | Activity (C6 [1]) [%] | Ratio (Bos taurus [2]) | Ratio (Bos taurus [3]) | half-life [4] [h] | half-life at 5 µM [5] [h] | Ratio (Bos taurus [6]) | Rf [7] | Ratio (Bos taurus [8]) | Rf [9] | half-life [10] [h] | Activity (C6 [11]) [%] | Activity (C6 [12]) [%] | Activity (C6 [13]) [%] | Activity (C6 [14]) [pmol/mg] | Activity (C6 [15]) [%] | Activity (C6 [16]) [%] | Activity (C6 [17]) [pmol/mg] | Activity (C6 [18]) [%]
CO[P@]1(=O)OC[C@H]2OC(n3cnc4c(N)ncnc43)[C@H](O)[C@@H]2O1 (single isomer, unassigned) | 0 | – | – | – | – | – | – | – | – | – | – | – | – | – | – | – | – | –
Nc1ncnc2c1ncn2[C@@H]1O[C@@H]2CO[P@@](=O)(OCc3ccccc3)O[C@H]2[C@H]1O | 90 | 0.03 | 0.49 | 3 | 0.5 | 1.22 | 0.25 | 1 | 0.35 | – | – | – | – | – | – | – | – | –
Nc1ncnc2c1ncn2[C@@H]1O[C@@H]2CO[P@](=O)(OCc3ccccc3[N+](=O)[O-])O[C@H]2[C@H]1O | 90 | 0 | 0 | 9.5 | 300 | 0.34 | 0.39 | 0.05 | 0.44 | 1.1 | – | – | – | – | – | – | – | –
CO[P@@]1(=O)OC[C@H]2O[C@@H](n3cnc4c(N)ncnc43)[C@H](O)[C@@H]2O1 | 0 | – | – | – | – | – | – | – | – | – | – | – | – | – | – | – | – | –
Nc1ncnc2c1ncn2[C@@H]1O[C@@H]2COP(=O)(OCc3ccccc3)O[C@H]2[C@H]1O (stereo partly specified) | – | 0.07 | 0.46 | – | – | 0.66 | – | 0.84 | – | – | – | – | – | – | – | – | – | –
Nc1ncnc2c1ncn2[C@@H]1O[C@@H]2COP(=O)(OCc3ccccc3)O[C@H]2[C@H]1O (single isomer, unassigned) [listing 1 of 2 here] | – | 0 | 0.09 | – | – | 0.45 | – | 0.59 | – | – | – | – | – | – | – | – | – | –
Nc1ncnc2c1ncn2[C@@H]1O[C@@H]2COP(=O)(OCc3ccccc3)O[C@H]2[C@H]1O (single isomer, unassigned) [listing 2 of 2 here] | 90 | – | – | 9.5 | 2.2 | – | 0.39 | – | 0.46 | – | – | – | – | – | – | – | – | –
COP1(=O)OC[C@H]2O[C@@H](n3cnc4c(N)ncnc43)[C@H](O)[C@@H]2O1 (stereo partly specified) | – | 0 | 0.05 | – | – | 0.67 | 0.18 | 0.52 | 0.33 | – | – | – | – | – | – | – | – | –

Continued, values first:

Activity (C6 [1]) [%] | Ratio (Bos taurus [2]) | Ratio (Bos taurus [3]) | half-life [4] [h] | half-life at 5 µM [5] [h] | Ratio (Bos taurus [6]) | Rf [7] | Ratio (Bos taurus [8]) | Rf [9] | half-life [10] [h] | Activity (C6 [11]) [%] | Activity (C6 [12]) [%] | Activity (C6 [13]) [%] | Activity (C6 [14]) [pmol/mg] | Activity (C6 [15]) [%] | Activity (C6 [16]) [%] | Activity (C6 [17]) [pmol/mg] | Activity (C6 [18]) [%] | Compound
90 | 0 | 0 | 9.5 | 240 | 0.54 | 0.34 | 0.24 | 0.43 | – | – | – | – | – | – | – | – | – | Nc1ncnc2c1ncn2[C@@H]1O[C@@H]2CO[P@](=O)(OCc3ccc([N+](=O)[O-])cc3)O[C@H]2[C@H]1O
0 | 0 | 0 | 3 | – | 0.58 | 0.19 | 0.06 | 0.35 | – | – | – | – | – | – | – | – | – | CCO[P@]1(=O)OC[C@H]2O[C@@H](n3cnc4c(N)ncnc43)[C@H](O)[C@@H]2O1
90 | 0 | 0.04 | 3 | 73 | 1.01 | 0.25 | 0.49 | 0.37 | – | – | – | – | – | – | – | – | – | Nc1ncnc2c1ncn2[C@@H]1O[C@@H]2CO[P@@](=O)(OCc3ccc([N+](=O)[O-])cc3)O[C@H]2[C@H]1O
– | – | – | – | – | – | – | – | – | – | 90 | 80 | 50 | 250 | – | – | – | – | NC[C@H](O)c1ccc(O)c(O)c1.O=C(O)C(O)C(O)C(=O)O
90 | 0 | 0.04 | 3 | 83 | 1.28 | 0.26 | 0.59 | 0.39 | 0.867 | – | – | – | – | – | – | – | – | Nc1ncnc2c1ncn2[C@@H]1O[C@@H]2CO[P@@](=O)(OCc3ccccc3[N+](=O)[O-])O[C@H]2[C@H]1O
90 | – | – | 9.5 | 0.1 | – | 0.26 | – | 0.45 | – | 80 | 30 | 10 | 70 | 60 | 90 | 225 | 20 | Cc1ccc(CO[P@@]2(=O)OC[C@H]3O[C@@H](n4cnc5c(N)ncnc54)[C@H](O)[C@@H]3O2)cc1
0 | 0 | 0 | 9.5 | – | 0.14 | 0.3 | 0.06 | 0.4 | – | – | – | – | – | – | – | – | – | CCO[P@@]1(=O)OC[C@H]2O[C@@H](n3cnc4c(N)ncnc43)[C@H](O)[C@@H]2O1
